Activity calls are given as the source filed them. No cut-off for these calls is given here.
Tests used:
[1] = target: T1, 72 kDa type IV collagenase (Homo sapiens, UniProt P08253); experiment: Inhibition of recombinant human MMP2 using thiopeptide as substrate preincubated for 30 mins followed by substrate addition and measured every mins for 20 min by colorimetric assay
Target sequence in this assay (P08253 whole entry): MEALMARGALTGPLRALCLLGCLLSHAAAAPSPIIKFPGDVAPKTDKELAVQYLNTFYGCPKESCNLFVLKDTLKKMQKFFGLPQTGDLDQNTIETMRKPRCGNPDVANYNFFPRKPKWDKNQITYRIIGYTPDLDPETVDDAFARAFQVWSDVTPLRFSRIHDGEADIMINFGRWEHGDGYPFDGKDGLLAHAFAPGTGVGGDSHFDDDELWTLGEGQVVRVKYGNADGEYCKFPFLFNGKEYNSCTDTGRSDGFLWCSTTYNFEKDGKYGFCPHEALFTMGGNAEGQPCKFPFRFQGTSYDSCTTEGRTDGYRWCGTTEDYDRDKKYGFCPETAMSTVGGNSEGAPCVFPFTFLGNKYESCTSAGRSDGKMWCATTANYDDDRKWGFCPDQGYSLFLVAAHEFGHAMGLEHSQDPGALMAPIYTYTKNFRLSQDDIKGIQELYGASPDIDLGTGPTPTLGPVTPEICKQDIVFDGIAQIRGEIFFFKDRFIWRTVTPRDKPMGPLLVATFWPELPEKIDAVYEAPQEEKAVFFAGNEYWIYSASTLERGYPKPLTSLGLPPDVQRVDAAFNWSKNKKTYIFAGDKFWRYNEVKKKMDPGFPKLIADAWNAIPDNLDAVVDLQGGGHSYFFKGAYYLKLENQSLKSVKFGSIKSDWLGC

[2] = target: T2, Matrix metalloproteinase-9 (Homo sapiens, UniProt P14780); experiment: Inhibition of recombinant human MMP9 using thiopeptide as substrate preincubated for 30 mins followed by substrate addition and measured every min for 20 mins by colorimetric assay
[3] = target: T1, 72 kDa type IV collagenase; experiment: Inhibition of recombinant human MMP2 at 10 uM using thiopeptide as substrate preincubated for 30 mins followed by substrate addition and measured every min for 20 mins by colorimetric assay relative to control
Summary of the method: (§1)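 Colorimetric kit assay: human recombinant enzyme plus inhibitor in assay buffer for 30 min at 37 °C, then chromogenic MMP substrate added; A412 recorded each minute over 20 min. Enzyme-free blanks and inhibitor-free controls included.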
Target sequence in this assay (P08253 110-660 limits assumed): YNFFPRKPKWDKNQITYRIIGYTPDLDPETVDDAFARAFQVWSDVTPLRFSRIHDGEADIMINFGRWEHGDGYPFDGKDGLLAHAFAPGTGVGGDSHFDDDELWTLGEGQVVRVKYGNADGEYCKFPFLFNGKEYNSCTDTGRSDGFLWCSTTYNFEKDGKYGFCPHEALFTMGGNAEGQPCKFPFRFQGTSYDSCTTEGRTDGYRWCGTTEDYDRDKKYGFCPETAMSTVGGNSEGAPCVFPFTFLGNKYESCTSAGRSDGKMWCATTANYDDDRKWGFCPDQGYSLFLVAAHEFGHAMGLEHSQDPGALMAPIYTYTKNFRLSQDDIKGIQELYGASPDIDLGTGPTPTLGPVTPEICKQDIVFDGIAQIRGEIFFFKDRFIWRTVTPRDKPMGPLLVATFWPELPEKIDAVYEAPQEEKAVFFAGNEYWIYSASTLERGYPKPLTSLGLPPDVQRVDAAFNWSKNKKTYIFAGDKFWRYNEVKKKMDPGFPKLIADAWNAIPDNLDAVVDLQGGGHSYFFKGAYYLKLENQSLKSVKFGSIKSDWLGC

[4] = target: T2, Matrix metalloproteinase-9; experiment: Inhibition of recombinant human MMP9 at 10 uM using thiopeptide as substrate preincubated for 30 mins followed by substrate addition and measured every min for 20 mins by colorimetric assay relative to control; summary of the method: as §1
PC-3 = experiment: Antiproliferative activity against human PC3 cells assessed as reduction in cell viability incubated for 48 hrs by MTT assay; type: functional, cell-based; settings: PC-3, 48 h
Summary of the method: (§2)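 Cells grown in RPMI1640 with 10% FBS at 37°C, 5% CO2; seeded at 4000-5000 cells/well for 8 h, then exposed to a range of compound concentrations for 48 h. MTT added for 4 h, formazan dissolved in DMSO, absorbance at 570 nm; IC50 calculated from inhibition ratios.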

KG-1 = experiment: Antiproliferative activity against human KG1 cells assessed as reduction in cell viability incubated for 48 hrs by MTT assay; type: functional, cell-based; settings: KG-1, 48 h; summary of the method: as §2
HUVEC = experiment: Cytotoxicity against HUVEC assessed as reduction in cell viability incubated for 48 hrs by MTT assay; type: cell-based; settings: Homo sapiens; summary of the method: as §2
K562 = experiment: Antiproliferative activity against human K562 cells assessed as reduction in cell viability incubated for 48 hrs by MTT assay; type: functional, cell-based; settings: K562, 48 h; summary of the method: as §2
MCF7 = experiment: Antiproliferative activity against human MCF7 cells assessed as reduction in cell viability incubated for 48 hrs by MTT assay; type: functional, cell-based; settings: MCF7, 48 h; summary of the method: as §2
A549 [5] = experiment: Antiproliferative activity against human A549 cells assessed as reduction in cell viability incubated for 48 hrs by MTT assay; type: functional, cell-based; settings: A549, 48 h; summary of the method: as §2
HL-60 = experiment: Antiproliferative activity against human HL60 cells assessed as reduction in cell viability incubated for 48 hrs by MTT assay; type: functional, cell-based; settings: HL-60, 48 h; summary of the method: as §2
A549 [6] = experiment: Inhibition of cell invasion in human A549 cells at 1 to 10 uM incubated for 24 hrs by crystal violet staining based matrigel migration assay; type: functional
Summary of the method: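 As the migration setup but membrane precoated with matrigel (1:10 diluted) for 2 h at 37°C: A549 pretreated 24 h at 1, 5, 10 µM, 30,000 cells in serum-free medium above, 10% FBS below, 24 h, then fixing, 0.1% crystal violet staining and counting. Three repeats, mean ± SEM.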

T2 sequence (P14780 whole entry): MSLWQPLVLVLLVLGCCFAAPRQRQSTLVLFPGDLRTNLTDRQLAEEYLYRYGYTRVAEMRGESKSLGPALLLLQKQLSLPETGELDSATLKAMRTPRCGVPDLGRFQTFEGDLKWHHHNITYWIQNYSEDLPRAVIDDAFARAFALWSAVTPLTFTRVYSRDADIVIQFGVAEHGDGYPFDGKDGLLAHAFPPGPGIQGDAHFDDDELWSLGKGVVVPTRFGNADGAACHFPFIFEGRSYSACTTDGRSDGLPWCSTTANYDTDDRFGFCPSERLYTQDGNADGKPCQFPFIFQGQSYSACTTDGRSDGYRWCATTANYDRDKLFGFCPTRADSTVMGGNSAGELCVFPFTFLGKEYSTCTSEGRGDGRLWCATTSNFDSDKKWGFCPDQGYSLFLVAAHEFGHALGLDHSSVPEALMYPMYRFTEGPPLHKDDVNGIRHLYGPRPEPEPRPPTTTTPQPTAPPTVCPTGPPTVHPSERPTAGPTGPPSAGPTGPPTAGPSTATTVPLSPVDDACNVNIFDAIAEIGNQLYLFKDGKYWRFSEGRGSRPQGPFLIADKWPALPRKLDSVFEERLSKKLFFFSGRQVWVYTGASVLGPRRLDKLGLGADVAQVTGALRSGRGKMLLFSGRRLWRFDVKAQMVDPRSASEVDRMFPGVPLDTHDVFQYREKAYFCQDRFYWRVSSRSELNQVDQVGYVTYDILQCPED

| IC50 [1] | IC50 [2] | inhibition [3] | inhibition [4] | IC50 (PC-3) | IC50 (K562) | IC50 (MCF7) | IC50 (A549 [5]) | IC50 (HL-60) | SMILES | IC50 (KG-1) | IC50 (HUVEC) | inhibition (A549 [6]) |
| --- | --- | --- | --- | --- | --- | --- | --- | --- | --- | --- | --- | --- |
| > 10 µM | > 10 µM |  |  |  |  |  |  |  | Cc1nc2ccccc2n1CCCCC(=O)Nc1ccc(O)c2ncccc12 |  |  |  |
| > 10 µM | > 10 µM | 46.9% |  |  |  |  |  |  | Cc1nc2ccccc2n1CCCC(=O)Nc1ccc(O)c2ncccc12 |  |  |  |
| > 10 µM | > 10 µM |  |  |  |  |  |  |  | Cc1nc2ccccc2n1CCC(=O)Nc1ccc(O)c2ncccc12 |  |  |  |
| > 10 µM | > 10 µM |  |  |  |  |  |  |  | O=C(CCCCN1C(=O)c2ccccc2S1(=O)=O)Nc1ccc(O)c2ncccc12 |  |  |  |
| > 10 µM | > 10 µM |  |  |  |  |  |  |  | CN(CCCC(=O)Nc1ccc(O)c2ncccc12)c1ccccc1 |  |  |  |
| > 10 µM | > 10 µM |  |  |  |  |  |  |  | CN(CCC(=O)Nc1ccc(O)c2ncccc12)c1ccccc1 |  |  |  |
| > 10 µM | > 10 µM |  |  |  |  |  |  |  | O=C(CCN1C(=O)c2ccccc2S1(=O)=O)Nc1ccc(O)c2ncccc12 |  |  |  |
| > 10 µM | > 10 µM | 50.1% |  |  |  |  |  |  | O=C(CCCN1C(=O)c2ccccc2S1(=O)=O)Nc1ccc(O)c2ncccc12 |  |  |  |
| > 10 µM | > 10 µM | 38.9% |  |  |  |  |  |  | Cc1nc2ccccc2n1CCCCCC(=O)Nc1ccc(O)c2ncccc12 |  |  |  |

More lines, now with the values behind:

| SMILES | IC50 [1] | IC50 [2] | inhibition [3] | inhibition [4] | IC50 (PC-3) | IC50 (K562) | IC50 (MCF7) | IC50 (A549 [5]) | IC50 (HL-60) | IC50 (KG-1) | IC50 (HUVEC) | inhibition (A549 [6]) |
| --- | --- | --- | --- | --- | --- | --- | --- | --- | --- | --- | --- | --- |
| O=C(CCCCCCNCc1ccc(O)c2ncccc12)Nc1ccccc1 | > 10 µM | > 10 µM | 53.8% | 28.8% |  |  |  |  |  |  |  |  |
| O=C(CNCc1cc(Cl)c2cccnc2c1O)Nc1ccccc1 | 3.2 µM | 2.1 µM | 95.8% | 78.8% | 10 µM | 2900 nM | 13 µM | 7.4 µM | > 5000 nM | 2300 nM | > 50 µM |  |
| Cc1[nH]c2ccccc2c1CCNC(=O)CCNCc1ccc(O)c2ncccc12 | > 10 µM | > 10 µM | 49.8% | 11.3% |  |  |  |  |  |  |  |  |
| Cc1[nH]c2ccccc2c1CCNC(=O)CCNCc1cc(Cl)c2cccnc2c1O | > 10 µM | > 10 µM |  | 73.9% |  |  |  |  |  |  |  |  |
| Cc1[nH]c2ccccc2c1CCNC(=O)CCCCNCc1ccc(O)c2ncccc12 | 8.8 µM | 5.3 µM | 61% | 67.8% |  |  |  |  |  |  |  |  |
| Cc1[nH]c2ccccc2c1CCNC(=O)CCCCCNCc1cc(Cl)c2cccnc2c1O | 3.6 µM | 1.7 µM | 100% | 77.1% | > 25 µM | 4200 nM | 12 µM | > 25 µM | 2600 nM | 4700 nM | > 50 µM |  |
| O=C(CNCc1ccc(O)c2ncccc12)Nc1ccccc1 | > 10 µM | > 10 µM |  | 42.9% |  |  |  |  |  |  |  |  |
| O=C(CCNCc1ccc(O)c2ncccc12)Nc1ccccc1 | > 10 µM | > 10 µM |  | 9.8% |  |  |  |  |  |  |  |  |
| O=C(CCCCNCc1cc(Cl)c2cccnc2c1O)Nc1ccccc1 | 3 µM | 3.6 µM | 100% | 99.9% | 8.4 µM | 2900 nM | 7.4 µM | 13 µM | 1900 nM | 1600 nM | > 50 µM |  |
| COc1ccc(S(=O)(=O)N(CC(=O)NO)CC(C)C)cc1 | 0.0091 µM | 0.0088 µM |  |  | 52 µM | 143000 nM | 187 µM | 96 µM | 29000 nM | 52000 nM | > 250 µM | Active |
| Cc1[nH]c2ccccc2c1CCNC(=O)CNCc1cc(Cl)c2cccnc2c1O | 8.8 µM | > 10 µM | 59.5% | 35.2% |  |  |  |  |  |  |  |  |
| CC1(C)SCCN(S(=O)(=O)c2ccc(Oc3ccncc3)cc2)[C@H]1C(=O)NO [PRINOMASTAT] |  |  |  |  | > 500 µM | > 500000 nM | > 500 µM | > 500 µM | > 500000 nM | > 500000 nM | > 500 µM | Active |
| O=C(CCCCCN1C(=O)c2ccccc2S1(=O)=O)Nc1ccc(O)c2ncccc12 | > 10 µM | > 10 µM |  | 24.3% |  |  |  |  |  |  |  |  |
| O=C(CCCNCc1ccc(O)c2ncccc12)Nc1ccccc1 | 5.7 µM | 5.1 µM | 54.5% | 83.9% |  |  |  |  |  |  |  |  |
| O=C(CCCCNCc1ccc(O)c2ncccc12)Nc1ccccc1 | > 10 µM | > 10 µM |  | 36.5% |  |  |  |  |  |  |  |  |
| O=C(CCNCc1cc(Cl)c2cccnc2c1O)Nc1ccccc1 | 3.3 µM | 3.5 µM | 100% | 98.9% | 1.9 µM | 1700 nM | 13 µM | 9.7 µM | 1300 nM | 1100 nM | > 50 µM |  |
| O=C(CCCCCNCc1ccc(O)c2ncccc12)Nc1ccccc1 | 8.8 µM | 6 µM | 56% | 55% |  |  |  |  |  |  |  |  |
| Cc1[nH]c2ccccc2c1CCNC(=O)CCCCNCc1cc(Cl)c2cccnc2c1O | 7.6 µM | 3.1 µM | 67.8% | 100% |  |  |  |  |  |  |  |  |
| O=C(CCCNCc1cc(Cl)c2cccnc2c1O)Nc1ccccc1 | 3.8 µM | 3.2 µM | 100% | 100% | 7.7 µM | 1900 nM | 9 µM | 17 µM | 1900 nM | 1600 nM | > 50 µM |  |
| Cc1[nH]c2ccccc2c1CCNC(=O)CCCNCc1ccc(O)c2ncccc12 | > 10 µM | > 10 µM | 44.8% | 12.3% |  |  |  |  |  |  |  |  |

— ChEMBL document CHEMBL4406825, “Design, synthesis and preliminary bioactivity evaluations of 8-hydroxyquinoline derivatives as matrix metalloproteinase (MMP) inhibitors” (Eur J Med Chem, 2019)
